# Bioassay records from PubChem.
# UCH37 inh: human UCH37 deubiquitinating enzyme inhibition. purified proteasome/UCH37, Ub-AMC cleavage fluorescence. actives 0.33% (n = 330,000). inhibition, % (concentration not given with the values). AID 588478;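 active = mean inhibition over replicate wells above about 20%, limit read from the data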;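 also: 0% = compound-free wells with enzyme and 100% = wells lacking proteasome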
# Target sequence (Q9Y5K5 whole entry, looked up): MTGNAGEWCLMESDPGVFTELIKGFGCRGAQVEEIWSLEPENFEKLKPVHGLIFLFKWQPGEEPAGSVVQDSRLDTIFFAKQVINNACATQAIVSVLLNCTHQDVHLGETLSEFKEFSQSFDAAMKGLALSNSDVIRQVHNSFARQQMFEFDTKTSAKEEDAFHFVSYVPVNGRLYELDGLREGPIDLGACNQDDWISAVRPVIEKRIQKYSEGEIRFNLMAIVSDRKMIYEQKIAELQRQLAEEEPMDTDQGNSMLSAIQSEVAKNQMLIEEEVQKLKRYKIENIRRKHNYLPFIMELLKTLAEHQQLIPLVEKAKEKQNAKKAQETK
#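 system = Proteasome-associated human UCH37 deubiquitinase | amount = 0.15 nM proteasome as dispensed | medium = pH 7.4 Tris-HCl (50 mM) with ovalbumin, ATP-MgCl2, DTT | incubation = 30 min preincubation with enzyme, 25 min cleavage at room temperature | detection = AMC fluorescence 355/460 nm | read-out basis = percent inhibition | controls = no-proteasome and no-compound wells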
# XBP1 UPR activ: adaptive UPR (XBP1) activation; CHO-XBP1 luciferase reporter, IRE1-XBP1 UPR activation, luminescence; percent of tunicamycin response, DMSO as zero; activation, % at 20 µM; actives 0.33% (n = 330,000);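 active = versus positive control, 20 µM dose yields 30% or more activation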;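 also: 100% = tunicamycin at 10 µg/mL and 0% = DMSO only wells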
#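 Assay system: IRE1-XBP1 luciferase reporter CHO line. Input: 1000 cells/well. Buffer or medium: F12 with 10% serum. Doses: 20 µM, 1% DMSO. Times: overnight seeding at 37 °C, 6 h compound treatment at 37 °C. Technique: Steady-Glo luciferase glow luminescence, 10 min after reagent addition.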
# CHOP UPR activ: activators of apoptotic arm of unfolded protein response (CHOP); AID 449763; CHO-CHOP luciferase reporter, UPR activation, luminescence; percent of tunicamycin response over DMSO baseline; activation, % at 10 µM; actives 0.34% (n = 330,000);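 active = at 10 µM dose, activation of 40% or more, normalized to positive control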;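 also: 100% = tunicamycin at 10 µg/mL and 0% = DMSO alone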
#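 assay system = CHO CHOP reporter cells | amount = 500 CHO-CHOP cells per well | buffer or medium = F12 with 10% FBS | incubation = 16-18 h cell attachment, then 6 h compound exposure, 37 °C | detection = luminescence read with Steady-Glo | read-out = percent activation relative to tunicamycin control | controls = tunicamycin high control, DMSO low control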
# CTSL1 counter: blocks F. hepatica cathepsin L1 in PFM18AAP counter-screen. recombinant F. hepatica cathepsin L1, Z-Leu-Arg-MCA fluorescence. inhibition, % at 5.96 µM. actives 0.49% (n = 300,000);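 active = inhibition above the mean of all tested compounds plus 3 SD, set per screening campaign, cut at about 17% in these data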;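 also: 0% = plate median of test compound wells and 100% = 1 µM Z-Phe-Ala-diazomethylketone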
# CHOP inh: inhibitors of CHOP induction in ER stress response | CHO-K1 CHOP-promoter luciferase, tunicamycin-induced, 15-18 h | inhibition, % at 10 µM | actives 3.8% (n = 220,000);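 active = compounds that reduced the stress-induced luciferase reporter signal by more than about 70% of percent inhibition, limit read from the data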;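 also: 0% = tunicamycin plus vehicle and 100% = wells without tunicamycin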
# * hit, by the source's call; x = no result shown. Only a selection was taken, and hits are over-represented in it overall.
SMILES,UCH37 inh,XBP1 UPR activ,CHOP UPR activ,CTSL1 counter,CHOP inh
COc1ccc(-c2csc(NNC3=NCCCCC3)n2)cc1,6,1,0,0,46
COCCn1c(SCC(=O)Nc2ccc3c(c2)OCCO3)nnc1C(C)C,2,2,0,-2,x
CCCNC1=C(N(C(C)=O)c2cccc(F)c2)C(=O)c2ccccc2C1=O,19,x,x,9,-24
CCOC(=O)C1=C(C)NC(C)=C(C(=O)OCC)C1c1cn(-c2ccccc2)nc1-c1ccco1,-117,5,2,1,84*
CCOC(=O)c1c(C)[nH]c(C(=O)CSc2ccc(Cl)cc2)c1C,1,-1,3,0,70*
CCc1ccc(NC(=O)Cn2c(=O)n(CCCC(=O)NCc3ccco3)c(=O)c3ccccc32)cc1,0,-2,1,4,76*
COc1cc(C(=O)Oc2ccc(C=NNC(=O)c3ccncc3)cc2)cc(OC)c1OC,4,x,x,x,x
O=C(/C=C/c1cccc(Cl)c1)c1ccc([N+](=O)[O-])o1,2,-8,6,-1,x
CN(C)CCOC(=O)C12CC3(C)CC(C)(CC(C)(C3)C1)C2,7,-2,0,-5,94*
NC(=S)N/N=C/c1ccc(/C=N/NC(N)=S)cc1,x,0,0,32*,17
Cn1c(SCC(=O)Nc2cccc(C(=O)O)c2)nnc1-c1cc2cc(Br)ccc2o1,1,0,1,3,22
CCn1c(SCc2nc3scc(-c4ccccc4)c3c(=O)[nH]2)nnc1-c1ccc(Cl)cc1,0,1,-1,-2,93*
O=C1C=C(Nc2ccc(O)cc2)C(=O)c2ccccc21,6,4,7,2,36
N/C(Cc1ccc([N+](=O)[O-])cc1)=N\OC(=O)C(c1ccccc1)c1ccccc1,x,0,3,3,83*
COc1ccc(C2=NN(C(N)=S)C(c3ccccc3)C2)cc1 (stereo not drawn),1,0,-1,55*,-1
COC(=O)c1ccc(COc2ccccc2C=NNS(=O)(=O)c2ccccc2)cc1,1,x,x,x,x
O=[N+]([O-])c1ccccc1N/N=C\c1ccccc1Cl,x,-1,4,1,-1
CCC(=O)NCCn1c(C)cc2ccccc21,4,-2,0,-3,-3
O=[N+]([O-])c1ccc(NN=Cc2cccs2)nc1,0,x,x,x,x
CCCCNC(=O)CSc1nc2ccccc2c(=O)n1Cc1ccc2c(c1)OCO2,2,-1,-2,-1,86*
CC(C)(C)c1ccc(OCC(=O)NN=Cc2ccsc2)cc1,1,x,x,x,x
CCOc1cccc2sc(N(CCCN(C)C)C(=O)c3ccc(S(=O)(=O)N(C)Cc4ccccc4)cc3)nc12,4,27,5,-1,x
Cc1cc(C(=O)NN=Cc2ccc(-c3ccc([N+](=O)[O-])cc3Cl)o2)n[nH]1,13,x,x,x,x
COC(=O)C1=C(C(=O)OC)SC2(S1)C(C(=O)OC)=C(C(=O)OC)SC1=C2c2cc(C)ccc2NC1(C)C,11,12,37,0,73*
COc1cc(C=NNC(N)=O)ccc1OCC(=O)N1C(C)CCCC1C (stereo not drawn),2,x,x,x,x
SMILES,UCH37 inh,XBP1 UPR activ,CHOP UPR activ,CTSL1 counter,CHOP inh
S=C(Nc1ccc(Oc2ccccc2)cc1)NC1CCCCC1,4,-1,0,-1,75*
CCCCN(CC)CCNc1c(NC2CCN(C(=O)OCC)CC2)c(=O)c1=O,3,-2,2,-6,6
CC(=O)Nc1cn(-c2ccccc2)nc1-c1ccccc1,1,2,2,-5,0
CCC(=O)N(Cc1ccco1)c1nc(-c2cc(OC)ccc2OC)cs1,2,5,0,1,75*
CC(=NNS(=O)(=O)c1ccc(F)cc1)c1ccc(NC(=O)c2ccc(C)o2)cc1,2,x,x,x,x
CCCc1cc(=O)[nH]c(N=C(N)Nc2ccccc2)n1,4,x,x,x,x
CC(=O)c1sc(NC(=O)COc2ccc(C(C)C)c(C)c2)nc1C,5,0,1,0,77*
COc1ccc(/C(O)=C2/C(=O)C(=O)N(CCCN(C)C)C2c2ccc(Cl)cc2)cc1OC (stereo not drawn),24*,1,-3,-5,x
CCOc1ccccc1NC(=O)c1sc2nc(C)nc(N3CCOCC3)c2c1C,-368,0,2,-5,x
Cc1[nH]c2c(ccc3ccccc32)c1C1C(CCN)C1(C)C (stereo not drawn),-6,7,1,2,92*
COc1cc2c(cc1OC)-c1cc3ccc4c(c3c[n+]1CC2)OCO4,-14,1,1,51*,-5
COc1cccc(-c2nnc(SCC(=O)Nc3cc(C)on3)o2)c1,3,3,0,0,-20
O=S(=O)(NN=Cc1c(F)cccc1Cl)c1ccccc1,-1,x,x,x,x
CC(=O)Nc1ccccc1NS(=O)(=O)c1cccc([N+](=O)[O-])c1,4,-1,0,19*,6
O=C(COc1ccc(Br)cc1Br)NC(=O)NC1CCCC1,-2,2,3,4,87*
COc1cc2ccccc2cc1-c1nnc(COc2ccccc2)o1,-20,0,0,-1,82*
COc1cc(/C=C/c2noc(-c3ccccc3O)n2)cc(OC)c1OC,-227,2,0,0,54
Cc1ccccc1-c1cc(C(=O)Nc2sc(C)c(C)c2C(N)=O)c2ccccc2n1,4,4,1,1,75*
O=C1CN(C(=O)c2ccc(Br)o2)C(c2ccccc2)c2cc(Cl)ccc2N1 (stereo not drawn),7,0,-1,5,84*
CCCOc1ccc(/C=C/C(=O)Nc2ccc([N+](=O)[O-])cc2)cc1,9,-1,-1,6,95*
CC1(C)SC(=S)N(N=Cc2ccccc2)C1N(O)C(=O)Nc1ccc([N+](=O)[O-])cc1 (stereo not drawn),8,x,x,x,x
Cc1ccc(NCCC(=O)c2cccs2)cc1Cl,3,1,4,-1,80*
CC1=CC(=O)[C@H]2C(C)(C)CCC[C@]2(C)[C@@]1(O)CO,-2,-1,2,49*,5
Cc1ccc(C(=O)COC(=O)c2cn(-c3ccccc3)nc2-c2ccccc2)cc1[N+](=O)[O-],2,1,11,-3,76*
CC(=O)Nc1cccc(NC(=O)CSc2ncc(-c3ccc(Cl)cc3)n2Cc2ccco2)c1,4,0,4,4,88*
SMILES,UCH37 inh,XBP1 UPR activ,CHOP UPR activ,CTSL1 counter,CHOP inh
CCOc1c(Br)ccc2c1sc1nc[nH]c(=O)c12,2,2,-1,1,93*
NC(=O)CC(NC(=O)Cc1cccc2ccccc12)c1ccc(NCc2ccccn2)c([N+](=O)[O-])c1 (stereo not drawn),1,0,5,3,18
Cc1nnsc1-c1onc(C)c1C(=O)ON=Cc1ccc(Cl)cc1,7,x,x,x,x
CCOc1ccc(NC(=O)CCC(=O)NN=C(C)c2cccs2)cc1,3,x,x,x,x
O=C(CSc1nnc(Cc2ccccc2)n1Cc1ccco1)NC12CC3CC(CC(C3)C1)C2,3,0,0,4,72*
CC1CCCCC1NC(=O)CCCn1c(=S)[nH]c2ccccc2c1=O (stereo not drawn),4,1,0,-2,26
CCOC(=O)C(=Cc1ccc(Br)cc1)C(=O)OCC,4,x,x,x,105*
CC(=NOCC(=O)Nc1ccccc1C(=O)O)c1cccs1,4,x,x,x,x
O=C(CSCc1ccc(Cl)cc1)N/N=C/c1ccc(Cl)cc1Cl,x,0,0,6,91*
